Assay results from different studies.
Each line is one published result; the experiments were not run side by side.
Adora2a: Adenosine receptor A2a (Adora2a, Rattus norvegicus, UniProt P30543)
Sterol carrier protein 2: Sterol carrier protein 2 (Aedes aegypti, UniProt Q86PR3)

CCCCCC(C)N1CCCn2c1nc1c2c(=O)n(C)c(=O)n1C (centres unmarked)
Ki (Adora2a; ligand displacement; radioligand; cell membranes): 2380 nM

N[C@@H](CCC(=O)O)C(=O)O
EC50 (Metabotropic glutamate receptor 4 (Grm4, Rattus norvegicus, UniProt P31423); ion flux; agonist): 7.9 µM

CCCS(=O)(=O)Nc1ccc(F)c(C(=O)c2c[nH]c3ncc(-c4ccc(Cl)cc4)cc23)c1F
Kd (Mitogen-activated protein kinase kinase kinase 20, non-phosphorylated (MAP3K20, Homo sapiens, UniProt Q9NYL2); binding; ITC): 29 nM

Cc1cc(Nc2cc3ncccc3c(N[C@@H]3C[C@H]4CC[C@@H](C3)N4CCC#N)n2)n[nH]1
Kd (Mitogen-activated protein kinase kinase kinase 9 (MAP3K9, Homo sapiens, UniProt P80192); binding; competition with immobilised ligand): 54 nM

O=C1/C(=C/c2ccco2)CCC/C1=C\c1ccco1
EC50 (Sterol carrier protein 2; ligand displacement; fluorescence): 62.9 µM

Cc1cnc(-c2ccc(-c3ccc(NC(=O)Nc4c(F)cc(F)cc4F)cc3F)c3c2C(=O)NC3)[nH]1
Kd (BDNF/NT-3 growth factors receptor (NTRK2, Homo sapiens, UniProt Q16620); binding; competition with immobilised ligand): 4.5 nM

O=C(/C=C/c1ccc(O)cc1)/C=C/c1ccc(O)cc1
EC50 (Sterol carrier protein 2; ligand displacement; fluorescence): 2.38 µM

C=CN1CCCn2c1nc1c2c(=O)n(C)c(=O)n1C
Ki (Adora2a; ligand displacement; radioligand; cell membranes): > 25000 nM

CCCCCCCCCCCCCCCC(=O)OC[C@H](COP(=O)(O)OC1[C@H](O)[C@H](O)C(OP(=O)(O)O)[C@H](O)[C@H]1O)OC(=O)CCCCCCCCCCCCCCC (some centres unmarked)
Kd (SHC-transforming protein 1 (Homo sapiens, UniProt P29353); binding; fluorescence): 4100 nM

CCCN1CCN(c2ccc(-c3cncc(Cl)c3N3CCC4(CCNC4=O)CC3)cc2)CC1
Kd (E3 ubiquitin-protein ligase NEDD4 (Homo sapiens, UniProt P46934); cell-free assay; lysate): 18400 nM

CN1CCN(c2ccc(Nc3ncc4cc(C#N)c(=O)n(C5CCCC5)c4n3)cc2)CC1
IC50 (Calcium/calmodulin-dependent protein kinase type II subunit delta (CAMK2D, Homo sapiens, UniProt Q13557); enzyme activity; inhibitor): 1600 nM
